In one experiment the test system is RAW264.7. The experiment can be described thus: Inhibitory activity against nitric oxide production in lipopolysaccharide-activated mouse macrophage RAW264.7 cells. The experiment is classed as functional, cell-based. Put shortly: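 RAW264.7 cells in phenol-red-free DMEM with 10% FBS were plated at 8×10⁵ cells/mL and grown 24 h. The medium was then renewed, and cells were exposed to LPS with or without test sample for 20 h. Nitrite in the medium, taken as the NO indicator, was measured in triplicate with Griess reagent (0.1% naphthylethylenediamine, 1% sulfanilamide, 5% H₃PO₄). Inhibition was calculated as % of the vehicle-treated control, and IC₅₀ was taken from dose-response curves.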
In general, IC50 refers to the concentration that gives 50% inhibition. `COc1cc(/C=C\c2ccsc2)cc(OC)c1OC` came in with an IC50 of 5.6 µM.

For `COc1ccc(/C=C/c2cccs2)cc1`, the IC50 is > 50 µM.

Take `COc1cc(/C=C/c2ccco2)cc(OC)c1OC`: 5.9 µM corresponded to half-maximal inhibition (IC50).

In the case of `COc1cc(/C=C\c2cccs2)cc(OC)c1`, the IC50 is > 50 µM.

Turning to `COc1cc(/C=C/c2cccs2)cc(OC)c1OC`, the IC50 worked out at 5.3 µM.

Compound `COc1cc(/C=C\c2ccoc2)cc(OC)c1OC` displayed an IC50 of 6.6 µM.

For `COc1ccc(/C=C\c2cccs2)cc1`, the IC50 is > 50 µM.

On to `COc1cc(/C=C/c2cccs2)cc(OC)c1`, for which the IC50 is > 50 µM.

As to `COc1cc(/C=C/c2ccoc2)cc(OC)c1OC`, the IC50 was 9.5 µM.

With `Oc1ccc(/C=C/c2cc(O)cc(O)c2)cc1` [RESVERATROL], the IC50 is 15.9 µM.

Another experiment deals with RAW264.7. The experiment can be described thus: Inhibitory activity of the compound against nitric oxide production in lipopolysaccharide-activated mouse macrophage RAW264.7 cells.
Consider `COc1cc(/C=C/c2ccsc2)cc(OC)c1OC`, for which the IC50 was found to be 7.8 µM.
